The nature of series [1]: Octanol-water partition coefficient, log KOW of the compound. It is filed as physicochemical.
Series [2] is described as follows: Octanol-air partition coefficient, log KOA of the compound. It is filed as physicochemical.
Series [3] can be described thus: Biomagnification factors in Diporeia. It is filed as ADME.
The species named for a further series is Homo sapiens. The series is described as follows: Biomagnification factors in human. It is filed as ADME, organism-based. Particulars: in vivo. In outline: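 Modelled, not measured: a bioaccumulation model using fugacity D-values (respiration, diet, faeces, urine, metabolism, lactation, growth) gives BMF as fB/fD or CB/CD relative to diet. The Inuit diet is taken as Arctic fish and wildlife (caribou, ringed seal, walrus, beluga) plus southern Canadian agricultural foods, the latter simulated from Great Lakes food chains. KOA is evaluated at 37 °C.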

As a reminder, the logP is a log measure of how a compound divides between an organic and an aqueous phase. For the compound `Cc1c([N+](=O)[O-])c(C)c([N+](=O)[O-])c(C(C)(C)C)c1[N+](=O)[O-]`, the logP in series [1] (read-out: LogP) worked out at 4.1. In addition, in series [2], the “log KOA” value is listed as 8.9. Also, the BMF in series [3] is recorded as < 1; in the series filed under Homo sapiens, 89.
For `Brc1ccc(Oc2ccc(Br)cc2Br)c(Br)c1`, in series [1] (read-out: LogP), the logP worked out at 6. The “log KOA” value in series [2] stood at 9.8. Besides, the BMF in series [3] came to 2.2; in the series filed under Homo sapiens, 98.
As to `Brc1c(Br)c(Br)c(Oc2c(Br)c(Br)c(Br)c(Br)c2Br)c(Br)c1Br`, in series [1], the logP worked out at 9.9. For the same compound, the “log KOA” value in series [2] worked out at 13.1. Also, the results for the BMF (in series [3]; in the series filed under Homo sapiens) were 1 and 8, respectively.
With `Brc1ccc(Oc2cc(Br)c(Br)cc2Br)c(Br)c1`, the logP in series [1] (read-out: LogP) came to 6.8. In series [2], the “log KOA” value was 11.2. Also, the BMF is 2.5 in series [3] and 98 in the series listed under Homo sapiens.
As for `Clc1cc(Cl)c(-c2cc(Cl)c(Cl)c(Cl)c2Cl)cc1Cl`, the logP in series [1] (read-out: LogP) was found to be 7.5. Also, the “log KOA” value in series [2] was 10.9. The BMF in series [3] is listed as 2.5; in the series filed under Homo sapiens it was 95.
For the compound `O=S1OC[C@@H]2[C@H](CO1)[C@@]1(Cl)C(Cl)=C(Cl)[C@@]2(Cl)C1(Cl)Cl` (stereo partly specified), in series [1] (read-out: LogP), the log partition coefficient (logP) is 3.7. In addition, the “log KOA” value in series [2] was determined as 7.1. Besides, the BMF was < 1 in series [3] and 23 in the series listed under Homo sapiens.
For `Clc1cc(Cl)c(Cl)cc1Cl`, in that order: 4.7, 6.3, < 1 and 5.9.
For the compound `Clc1cc(Cl)cc(Cl)c1` [1,3,5-TRICHLOROBENZENE], in series [1] (read-out: LogP), the lipophilicity (logP) worked out at 3.5. In addition, the “log KOA” value in series [2] worked out at 4.7. Besides, the BMF (in series [3]; in the series filed under Homo sapiens) was < 1 throughout.
As to `Clc1cc(Cl)c(-c2cc(Cl)c(Cl)cc2Cl)cc1Cl` [2,2',4,4',5,5'-HEXACHLOROBIPHENYL], the logP in series [1] (read-out: LogP) was 7.5. Besides, the “log KOA” value in series [2] was determined as 9.6. For the same compound, the figures for the BMF (in series [3]; in the series listed under Homo sapiens) were 2.5 and 96, respectively.
For the compound `Cl[C@H]1[C@H](Cl)[C@@H](Cl)[C@H](Cl)[C@@H](Cl)[C@@H]1Cl` [BETA-HEXACHLOROCYCLOHEXANE], the logP in series [1] (read-out: LogP) is 3.8. Moreover, the “log KOA” value in series [2] is recorded as 8.9. Further, the values for the BMF (in series [3]; in the series listed under Homo sapiens) were < 1 and 84, respectively.
For `OC(c1ccc(Cl)cc1)(c1ccc(Cl)cc1)C(Cl)(Cl)Cl` [DICOFOL], in that order: 3.5, 8.9, < 1 and 76.
For `ClC1=C(Cl)[C@]2(Cl)[C@@H]3[C@@H]4C[C@@H]([C@H]5O[C@@H]45)[C@@H]3[C@@]1(Cl)C2(Cl)Cl` [DIELDRIN], in that order: 5.4, 8.8, 1.7 and 93.
For `ClC(Cl)=C(Cl)C(Cl)=C(Cl)Cl` [HEXACHLOROBUTADIENE], the logP in series [1] (read-out: LogP) is 4.5. The “log KOA” value in series [2] turned out to be 3.9. Moreover, the BMF (in series [3]; in the series filed under Homo sapiens) was < 1 each time.
In the case of `ClC1(Cl)C2(Cl)C3(Cl)C4(Cl)C(Cl)(Cl)C5(Cl)C3(Cl)C1(Cl)C5(Cl)C24Cl` (stereo unspecified) [MIREX], the logP in series [1] (read-out: LogP) was found to be 8.1. Moreover, in series [2], the “log KOA” value is on record as 9.6. In addition, the BMF in series [3] is listed as 1; in the series filed under Homo sapiens it was 82.
For `Clc1cc(Cl)c(Cl)c(Cl)c1Cl` [PENTACHLOROBENZENE], in that order: 5, 6.9, < 1 and 16.
For `Clc1c(Cl)c(Cl)c(Cl)c(Cl)c1Cl` [PERCHLOROBENZENE], in that order: 5.5, 7.7, 1.8 and 55.
For `C=Cc1ccccc1` [STYRENE], in that order: 2.5, 4.9, < 1 and < 1.
Consider `O=S(=O)(c1ccc(Cl)cc1)c1cc(Cl)c(Cl)cc1Cl` [TETRADIFON], for which, in series [1] (read-out: LogP), the logP worked out at 4.6. The “log KOA” value in series [2] was 11.4. Also, the BMF was < 1 in series [3] and 97 in the series listed under Homo sapiens.
For the compound `CCCN(CCC)c1c([N+](=O)[O-])cc(C(F)(F)F)cc1[N+](=O)[O-]` [TRIFLURALIN], in series [1] (read-out: LogP), the logP is 4.4. Also, the “log KOA” value in series [2] is 7.2. Moreover, the BMF is reported as < 1 in series [3] and 28 in the series filed under Homo sapiens.

Values taken from ChEMBL document CHEMBL1143755, “Food web-specific biomagnification of persistent organic pollutants” (Science, 2007).
